Common to all, as to format: functional
For assay [1], the system named is Anopheles stephensi. As to the kind of experiment: Insecticidal activity against Anopheles stephensi second instar larvae assessed as mortality at 0.2 mM after 24 hrs by microscopic analysis relative to control. The procedure, abridged: (§1)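 Second instar larvae of Ae. aegypti and An. stephensi were exposed to compounds added directly to the culture media, with DMSO as the vehicle control. Larval mortality was scored 24 h later and reported as mean with SEM, with statistical testing against control.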

Assay [2] relates to Aedes aegypti. As to the kind of experiment: Insecticidal activity against Aedes aegypti assessed as ovarian follicle size at 0.7 mM administered 1 hr post human blood-meal measured after 47 hrs (reference value: 482.6+/-4.8 um).
Assay [3] deals with Aedes aegypti. As to the kind of experiment: Insecticidal activity against Aedes aegypti second instar larvae assessed as mortality at 0.2 mM after 24 hrs by microscopic analysis relative to control. The procedure, abridged: as §1
Assay [4] can be described thus: Selectivity ratio of mortality against Anopheles stephensi second instar larvae to mortality against Aedes aegypti second instar larvae.
For assay [5], the system named is Aedes aegypti. As to the kind of experiment: Insecticidal activity against Aedes aegypti second instar larvae assessed as mortality after 24 hrs by microscopic analysis relative to control. The procedure, abridged:
as §1

In assay [6] the test system is Anopheles stephensi. As to the kind of experiment: Insecticidal activity against Anopheles stephensi second instar larvae assessed as mortality after 24 hrs by microscopic analysis relative to control. Put shortly: as §1

Molecules are shown by their SMILES.

For the compound `Fc1cc(F)c2c(c1)[C@H]1C=CC[C@H]1[C@@H](c1cccnc1)N2`, the Activity is listed as 0% in the assay on Anopheles stephensi [1], 408.2 um with Aedes aegypti [2] and 4.7% in the assay on Aedes aegypti [3].

Consider `Fc1cc(F)c2c(c1)[C@@H]1C=CC[C@@H]1[C@H](c1cccnc1)N2`, for which the values for the Activity in the assay on Anopheles stephensi [1], in the assay on Aedes aegypti [2] and with Aedes aegypti [3] were 83.4%, 270 um and 18.1%, respectively. Also, the Ratio in assay [4] is 5.

Turning to `Fc1cc(F)c2c(c1)[C@H]1C=CC[C@H]1[C@H](c1cccnc1)N2`, the Activity in the assay with Anopheles stephensi [1] turned out to be 0%; in the assay on Aedes aegypti [2], 433.6 um; in the assay with Aedes aegypti [3], 1.5%.

As to `Fc1cc(F)c2c(c1)[C@@H]1C=CC[C@@H]1[C@@H](c1cccnc1)N2`, the results for the Activity in the assay on Anopheles stephensi [1], in the assay on Aedes aegypti [2] and in the assay with Aedes aegypti [3] were 57.5%, 407.7 um and 12.3%, respectively. In addition, the Ratio in assay [4] was determined as 5.

On to `Fc1cc(F)c2c(c1)[C@@H]1C=CC[C@@H]1[C@H](c1ccccc1)N2`, for which the Activity was 0% in the assay on Anopheles stephensi [1], 235.1 um in the assay with Aedes aegypti [2] and 0% in the assay on Aedes aegypti [3].

As for `Fc1cc(F)c2c(c1)[C@@H]1C=CC[C@@H]1C(c1cccnc1)N2` (mixture of isomers), the Activity in the assay on Aedes aegypti [2] amounted to 291.8 um.

In the case of `Fc1cc(C(F)(F)F)cc2c1NC(c1cccnc1)[C@H]1CC=C[C@@H]21` (mixture of isomers), the figures for the Activity with Anopheles stephensi [1], in the assay with Aedes aegypti [2] and with Aedes aegypti [3] were 0%, 315 um and 5.3%, respectively.

Turning to `CN1c2c(F)cc(F)cc2[C@@H]2C=CC[C@@H]2[C@@H]1c1cccnc1` (racemic), the Activity stood at 100% in the assay with Anopheles stephensi [1], 416.3 um with Aedes aegypti [2] and 96.2% in the assay on Aedes aegypti [3]. Moreover, the LC50 in the assay on Aedes aegypti [5] and in the assay with Anopheles stephensi [6] was 100 µM throughout.

`Fc1ccc2c(c1)[C@@H]1C=CC[C@@H]1[C@H](c1cccnc1)N2` (racemic): the Activity came out at 0% in the assay with Anopheles stephensi [1], 343.8 um in the assay on Aedes aegypti [2] and 0% in the assay on Aedes aegypti [3].

As for `CC(=O)N1c2c(F)cc(F)cc2[C@@H]2C=CC[C@@H]2[C@@H]1c1cccnc1` (racemic), the values for the Activity in the assay on Anopheles stephensi [1], with Aedes aegypti [2] and in the assay on Aedes aegypti [3] were 0%, 442.7 um and 1.7%, respectively.

On to `Fc1cccc2c1N[C@@H](c1cccnc1)[C@H]1CC=C[C@@H]21` (racemic), for which the Activity was determined as 100% in the assay with Anopheles stephensi [1], 312.1 um in the assay with Aedes aegypti [2] and 91.4% in the assay on Aedes aegypti [3]. For the same compound, the LC50 in the assay on Aedes aegypti [5] and in the assay on Anopheles stephensi [6] was 200 µM in each case.

`Fc1cc(F)c2c(c1)[C@@H]1C=CC[C@@H]1[C@H](c1cncs1)N2` (racemic): the Activity with Anopheles stephensi [1] was determined as 37.6%; in the assay on Aedes aegypti [2] it was 330.8 um; with Aedes aegypti [3], 0%. Moreover, the Ratio in assay [4] turned out to be 5.

As to `CC(C)(C)[C@@H]1Nc2c(F)cc(F)cc2[C@@H]2C=CC[C@H]12` (racemic), the values for the Activity with Anopheles stephensi [1], in the assay on Aedes aegypti [2] and in the assay on Aedes aegypti [3] were 86.4%, 326.2 um and 15.4%, respectively. For the same compound, the Ratio in assay [4] is 5.

Turning to `Fc1cc(F)c2c(c1)[C@@H]1C=CC[C@@H]1[C@H](c1ccccn1)N2` (racemic), the Activity in the assay with Anopheles stephensi [1] was determined as 100%; in the assay with Aedes aegypti [2] it was 287.5 um; with Aedes aegypti [3], 100%. The LC50 with Aedes aegypti [5] and in the assay on Anopheles stephensi [6] was 100 µM throughout.

With `N#Cc1ccc([C@@H]2Nc3c(F)cc(F)cc3[C@@H]3C=CC[C@@H]32)cc1` (racemic), the Activity in the assay on Anopheles stephensi [1] was 0%; with Aedes aegypti [2], 309.5 um; with Aedes aegypti [3] it was 0%.

Regarding `CC(=O)NCc1ccc([C@@H]2Nc3c(F)cc(F)cc3[C@@H]3C=CC[C@@H]32)cc1` (racemic), the Activity stood at 0% in the assay on Anopheles stephensi [1], 375.4 um with Aedes aegypti [2] and 0% in the assay with Aedes aegypti [3].

Take `NCc1ccc([C@@H]2Nc3c(F)cc(F)cc3[C@@H]3C=CC[C@@H]32)cc1` (racemic): the Activity turned out to be 81.7% in the assay on Anopheles stephensi [1], 301.5 um in the assay with Aedes aegypti [2] and 91.7% in the assay with Aedes aegypti [3]. For the same compound, the LC50 was determined as 200 µM with Aedes aegypti [5] and 100 µM with Anopheles stephensi [6].

In the case of `Fc1cc(F)c2c(c1)[C@@H]1C=CC[C@@H]1[C@H](c1ccc(C(F)(F)F)cc1)N2` (racemic), the Activity amounted to 0% in the assay on Anopheles stephensi [1], 230.4 um in the assay on Aedes aegypti [2] and 5.9% in the assay on Aedes aegypti [3].

As for `CN1CCC(NCc2ccc([C@@H]3Nc4c(F)cc(F)cc4[C@@H]4C=CC[C@@H]43)cc2)CC1` (racemic), the Activity with Anopheles stephensi [1] is on record as 100%; in the assay with Aedes aegypti [2], 275.3 um; in the assay on Aedes aegypti [3], 100%. In addition, the LC50 in the assay with Aedes aegypti [5] and in the assay on Anopheles stephensi [6] was 50 µM in each case.

For `CCCCCCCNCc1ccc([C@@H]2Nc3c(F)cc(F)cc3[C@@H]3C=CC[C@@H]32)cc1` (racemic), the Activity in the assay on Anopheles stephensi [1] came to 0%; in the assay with Aedes aegypti [2], 243.4 um; in the assay on Aedes aegypti [3] it was 0%.

In the case of `Fc1cc(F)c2c(c1)[C@@H]1C=CC[C@@H]1[C@H](c1ccc(CNCc3ccc4ccccc4c3)cc1)N2` (racemic), the Activity with Anopheles stephensi [1] is reported as 0%; with Aedes aegypti [2], 255.9 um; in the assay on Aedes aegypti [3], 0%.

For the compound `Fc1cc(F)c2c(c1)[C@@H]1C=CC[C@@H]1[C@H](c1ccc(CNCc3ccc(C(F)(F)F)cc3)cc1)N2` (racemic), the Activity in the assay on Anopheles stephensi [1] is given as 0%; in the assay with Aedes aegypti [2] it was 297.5 um; in the assay with Aedes aegypti [3] it was 0%.

The term LC50 denotes the concentration that kills 50% of the test population.
